Measured values reported in ChEMBL document CHEMBL4321820, “Identification and Optimization of Mechanism-Based Fluoroallylamine Inhibitors of Lysyl Oxidase-like 2/3” (J Med Chem, 2019).

Assays:
[1] = biological target: T1, Protein-lysine 6-oxidase (Bos taurus, UniProt P33072); experiment: Inhibition of LOX in bovine aorta using putrescine as substrate preincubated with enzyme for 30 mins followed by substrate addition and measured every 2.5 mins for 30 mins by Amplex-Red oxidation assay; assay type: tissue-based; conditions: read-out: pIC50 (converted)
T1 sequence (P33072 whole entry): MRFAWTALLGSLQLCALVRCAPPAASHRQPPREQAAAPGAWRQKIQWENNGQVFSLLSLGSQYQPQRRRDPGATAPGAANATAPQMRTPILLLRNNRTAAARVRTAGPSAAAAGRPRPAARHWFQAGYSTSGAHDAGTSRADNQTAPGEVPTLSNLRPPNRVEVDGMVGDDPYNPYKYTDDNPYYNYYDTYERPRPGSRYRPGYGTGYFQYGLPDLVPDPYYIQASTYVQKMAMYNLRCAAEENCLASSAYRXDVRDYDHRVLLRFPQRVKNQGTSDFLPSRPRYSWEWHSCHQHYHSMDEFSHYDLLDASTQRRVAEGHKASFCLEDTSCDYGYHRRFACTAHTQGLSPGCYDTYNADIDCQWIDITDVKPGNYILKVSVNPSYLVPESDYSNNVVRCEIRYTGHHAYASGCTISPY
Summary of the method: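 LOX extracted from calf aorta after PBS washing with 4 M urea/50 mM borate pH 8.2, concentrated on 10 kDa filters into 1.2 M urea/borate with protease inhibitors. Preincubated 30 min at 37 °C with compound, then Amplex Red/HRP with 10 mM putrescine; fluorescence read every 2.5 min for 30 min.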

[2] = biological target: T2, Amine oxidase [flavin-containing] B (Homo sapiens, UniProt P27338); experiment: Inhibition of recombinant human MAOB expressed in baculovirus infected in BTI cells using benzylamine as substrate preincubated with enzyme for 30 mins followed by substrate addition and measured every 2.5 mins for 30 mins by Amplex-Red oxidation assay; conditions: human, 0.5 h
T2 sequence (P27338 whole entry): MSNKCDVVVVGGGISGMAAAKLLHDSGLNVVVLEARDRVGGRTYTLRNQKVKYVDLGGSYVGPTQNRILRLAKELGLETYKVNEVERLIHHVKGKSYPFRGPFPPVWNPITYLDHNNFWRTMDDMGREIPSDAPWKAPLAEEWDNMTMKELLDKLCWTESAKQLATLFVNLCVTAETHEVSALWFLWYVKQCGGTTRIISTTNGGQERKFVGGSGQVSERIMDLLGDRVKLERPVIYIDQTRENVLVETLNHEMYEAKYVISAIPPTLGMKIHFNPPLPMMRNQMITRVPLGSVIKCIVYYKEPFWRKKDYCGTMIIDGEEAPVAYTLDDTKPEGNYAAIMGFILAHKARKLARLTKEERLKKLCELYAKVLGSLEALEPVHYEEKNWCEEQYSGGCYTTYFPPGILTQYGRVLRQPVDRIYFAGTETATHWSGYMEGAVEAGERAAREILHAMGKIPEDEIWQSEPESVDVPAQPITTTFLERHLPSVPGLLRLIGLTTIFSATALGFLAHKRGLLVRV

[3] = tested on: SSAO/plasma amine oxidase; experiment: Metabolic stability of the compound in dog plasma assessed as SSAO/plasma amine oxidase-mediated compound oxidation by measuring parent compound remaining after 1 hr; assay type: ADME, Canis lupus familiaris; conditions: read-out: Stability
Summary of the method: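 Compound incubated in dog plasma; percentage of parent compound remaining measured after 1 hour.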

[4] = biological target: T3, Amine oxidase [copper-containing] 3 (Homo sapiens, UniProt Q16853); experiment: Inhibition of recombinant human SSAO using benzylamine as substrate preincubated with enzyme for 30 mins followed by substrate addition and measured every 2.5 mins for 30 mins by Amplex-Red oxidation assay; conditions: read-out: pIC50 (converted)
T3 sequence (Q16853 whole entry): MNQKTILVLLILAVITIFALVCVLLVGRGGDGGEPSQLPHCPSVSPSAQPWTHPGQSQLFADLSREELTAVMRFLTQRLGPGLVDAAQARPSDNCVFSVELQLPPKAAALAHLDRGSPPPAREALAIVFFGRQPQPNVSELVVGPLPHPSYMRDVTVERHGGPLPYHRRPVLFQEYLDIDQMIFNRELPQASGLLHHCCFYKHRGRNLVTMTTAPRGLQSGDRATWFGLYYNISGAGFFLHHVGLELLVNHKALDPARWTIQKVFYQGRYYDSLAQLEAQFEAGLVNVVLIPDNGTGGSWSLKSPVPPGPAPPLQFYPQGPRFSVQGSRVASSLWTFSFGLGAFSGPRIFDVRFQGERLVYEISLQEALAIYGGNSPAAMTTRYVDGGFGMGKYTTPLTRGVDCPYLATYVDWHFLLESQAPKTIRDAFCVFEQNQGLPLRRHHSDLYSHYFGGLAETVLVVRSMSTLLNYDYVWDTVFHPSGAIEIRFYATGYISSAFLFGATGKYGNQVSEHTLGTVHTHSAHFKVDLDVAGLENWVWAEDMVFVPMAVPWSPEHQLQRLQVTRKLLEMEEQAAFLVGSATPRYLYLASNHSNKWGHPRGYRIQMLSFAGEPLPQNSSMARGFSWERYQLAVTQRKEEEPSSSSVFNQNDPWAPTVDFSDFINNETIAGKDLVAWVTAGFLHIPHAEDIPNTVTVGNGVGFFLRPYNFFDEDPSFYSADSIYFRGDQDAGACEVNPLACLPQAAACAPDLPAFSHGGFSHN

[5] = biological target: T4, Lysyl oxidase homolog 2 (Homo sapiens, UniProt Q9Y4K0); experiment: Inhibition of recombinant human C-terminal His-tagged […] (1-774 residues) expressed in mouse myeloma cells using putrescine as substrate preincubated with enzyme for 30 mins followed by substrate addition and measured every 2.5 mins for 30 mins by Amplex-Red oxidation assay; conditions: read-out: pIC50 (converted)
T4 sequence (Q9Y4K0 whole entry): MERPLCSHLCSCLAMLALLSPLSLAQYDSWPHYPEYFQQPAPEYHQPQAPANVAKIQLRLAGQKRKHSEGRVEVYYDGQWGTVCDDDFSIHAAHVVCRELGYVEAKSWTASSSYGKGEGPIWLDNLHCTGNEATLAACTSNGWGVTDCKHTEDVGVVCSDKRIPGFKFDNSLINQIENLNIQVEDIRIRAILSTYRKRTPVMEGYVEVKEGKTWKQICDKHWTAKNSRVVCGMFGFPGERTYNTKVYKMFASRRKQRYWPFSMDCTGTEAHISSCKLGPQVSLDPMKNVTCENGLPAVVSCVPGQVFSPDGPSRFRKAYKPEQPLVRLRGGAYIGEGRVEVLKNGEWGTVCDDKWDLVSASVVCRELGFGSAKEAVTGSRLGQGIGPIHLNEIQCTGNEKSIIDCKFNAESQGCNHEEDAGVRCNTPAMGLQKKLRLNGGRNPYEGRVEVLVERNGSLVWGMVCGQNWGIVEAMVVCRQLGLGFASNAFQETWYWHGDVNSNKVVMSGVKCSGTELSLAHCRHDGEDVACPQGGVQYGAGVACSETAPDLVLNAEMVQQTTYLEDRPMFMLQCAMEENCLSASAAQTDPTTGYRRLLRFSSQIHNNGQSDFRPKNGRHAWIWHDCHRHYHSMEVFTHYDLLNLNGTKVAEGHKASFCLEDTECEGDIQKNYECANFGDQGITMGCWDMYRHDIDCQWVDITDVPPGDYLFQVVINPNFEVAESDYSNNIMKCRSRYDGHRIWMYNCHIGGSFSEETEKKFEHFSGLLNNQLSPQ
Summary of the method: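 LOXL2 enzyme preincubated with compound for 30 min at 37 °C, then Amplex Red (120 µM) / HRP (1.5 U/mL) mix containing 5 mM putrescine added. Buffer: 1.2 M urea, 50 mM sodium borate, pH 8.2. H2O2 fluorescence (ex 565/em 590) read every 2.5 min for 30 min at 37 °C; BAPN 100 µM as positive control; n≥2.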

[6] = Metabolic stability of the compound in dog plasma assessed as SSAO/plasma amine oxidase-mediated compound oxidation preincubated with SSAO/primary amine oxidase inhibitor, semicarbazide followed by incubation with compound and measured after 1 hr; assay type: ADME, Canis lupus familiaris
[7] = biological target: T4, Lysyl oxidase homolog 2; experiment: Substrate activity at recombinant human C-terminal His-tagged […] (1-774 residues) expressed in mouse myeloma cells assessed as oxidative turnover at 30 uM measured after 30 mins by horseradish peroxidase-coupled amplex red reagent-based fluorescence assay relative to DMSO; assay type: ADME, cell-based; conditions: 0.5 h
Summary of the method: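 LOXL2 incubated with compound, no substrate present. Hydrogen peroxide generation read by Amplex Red/HRP fluorescence (ex 565, em 590 nm). Oxidative turnover at 30 min expressed relative to DMSO.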

[8] = biological target: T5, Lysyl oxidase homolog 2 (Homo sapiens) (UniProt Q9Y4K0); experiment: Inhibition of recombinant human C-terminal His-tagged […] (1-774 residues) expressed in mouse myeloma cells assessed as recovery of enzyme activity at 10XIC50 preincubated with bound enzyme for 30 mins followed by drug wash-out and later incubated with putrescine substrate and measured after 30 mins by Amplex-Red oxidation assay; assay type: cell-based; design: scale not given: the % may be the effect or the level left
T5 sequence (whole entry): T4 sequence (Q9Y4K0 whole entry)

[9] = biological target: T3, Amine oxidase [copper-containing] 3; experiment: Substrate activity at recombinant human SSAO assessed as compound oxidation by measuring oxidative turnover at 30 uM measured for 40 mins by horseradish peroxidase-coupled amplex red reagent-based fluorometric assay relative to DMSO; assay type: ADME
Summary of the method: (§1)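 Compound oxidation measured without substrate by peroxidase-coupled fluorometric read-out of resorufin formation over 40 min at 37 °C in HEPES buffer. Amplex Red 20 µM, HRP 4 U/ml, test compound at final 30 µM. Enzyme source was human recombinant SSAO or AOC4 from diluted dog serum. Benzylamine at 600 µM served as positive control. Signal is expressed relative to DMSO-only background, so a value near 1 means no turnover.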

[10] = Substrate activity at AOC4 in dog serum assessed as compound oxidation by measuring oxidative turnover at 30 uM measured for 40 mins by horseradish peroxidase-coupled amplex red reagent-based fluorometric assay relative to DMSO; assay type: ADME, cell-free, Canis lupus familiaris; summary of the method: as §1

IC50 [1] | pIC50 [2] | remaining at 1 h [3] | IC50 [4] | IC50 [5] | Stability [6] | fold change (FC) [7] | Activity [8] | fold change (FC) [9] | fold change (FC) [10] | SMILES
794 nM | Not Active | 0% | > 31600 nM | 20 nM | Stable | – | – | – | – | CN(C)S(=O)(=O)c1ccc(OCc2cn(C/C(F)=C/CN)nn2)c(Cl)c1.Cl
3160 nM | – | – | – | 794 nM | – | 6 | 75% | 1 | 1.3 | Cc1c(-c2cccc(S(=O)(=O)N(C)C)c2)c2cc(C(=O)O)ccc2n1C/C=C/CN.Cl
